ChEMBL document CHEMBL1828613, “Optimization of cellular activity of G9a inhibitors 7-aminoalkoxy-quinazolines” (J Med Chem, 2011)

Legend:
[1] = molecular target: T1, Histone-lysine N-methyltransferase SETD7 (Homo sapiens, UniProt Q8WTS6); assay: Inhibition of SETD7 assessed as hydrolysis of S-adenosyl-L-homocysteine after 2 mins by SAHH-coupled fluorescence assay
T1 sequence (Q8WTS6 whole entry): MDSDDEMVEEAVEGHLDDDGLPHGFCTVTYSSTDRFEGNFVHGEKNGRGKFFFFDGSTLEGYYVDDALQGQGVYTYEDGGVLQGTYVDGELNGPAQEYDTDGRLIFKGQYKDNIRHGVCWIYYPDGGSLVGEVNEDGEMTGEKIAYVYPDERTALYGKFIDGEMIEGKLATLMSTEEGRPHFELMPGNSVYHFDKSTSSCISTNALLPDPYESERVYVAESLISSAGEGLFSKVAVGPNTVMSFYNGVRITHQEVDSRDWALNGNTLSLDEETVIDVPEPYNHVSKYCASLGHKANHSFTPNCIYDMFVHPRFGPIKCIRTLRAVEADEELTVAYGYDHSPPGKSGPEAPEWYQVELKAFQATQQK
Procedure, shortened: (§1)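 Same coupled ThioGlo readout (25 mM potassium phosphate pH 7.5, 25 μM SAM, 5 μM SAHH, adenosine deaminase), 4 nM–16 μM inhibitor with 2 min preincubation, 20 min fluorescence at 360/528 nm. Enzyme and substrate by target: SETD7 200 nM with 100 μM H3(1–25); SETD8 250 nM with 500 μM H4(1–24); SUV39H2 100 nM with 200 μM H3K9Me1(1–15).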

[2] = molecular target: T2, N-lysine methyltransferase KMT5A (Homo sapiens, UniProt Q9NQR1); assay: Inhibition of SETD8 assessed as hydrolysis of S-adenosyl-L-homocysteine after 2 mins by SAHH-coupled fluorescence assay; procedure, shortened: as §1
T2 sequence (Q9NQR1 whole entry): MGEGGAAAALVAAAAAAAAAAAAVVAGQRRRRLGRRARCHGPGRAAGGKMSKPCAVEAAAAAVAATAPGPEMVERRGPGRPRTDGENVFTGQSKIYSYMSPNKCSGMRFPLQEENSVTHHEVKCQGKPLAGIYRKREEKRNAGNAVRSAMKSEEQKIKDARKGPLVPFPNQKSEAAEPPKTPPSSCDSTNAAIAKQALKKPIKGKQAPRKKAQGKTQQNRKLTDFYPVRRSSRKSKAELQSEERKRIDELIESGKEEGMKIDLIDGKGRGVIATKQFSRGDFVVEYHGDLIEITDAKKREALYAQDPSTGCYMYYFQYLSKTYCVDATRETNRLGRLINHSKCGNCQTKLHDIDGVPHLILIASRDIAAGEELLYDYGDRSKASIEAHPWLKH

[3] = molecular target: Protein arginine N-methyltransferase 3 (Homo sapiens, UniProt O60678); assay: Inhibition of PRMT3 assessed as hydrolysis of S-adenosyl-L-homocysteine after 2 mins by SAHH-coupled fluorescence assay
Protein arginine N-methyltransferase 3, sequence (O60678 whole entry): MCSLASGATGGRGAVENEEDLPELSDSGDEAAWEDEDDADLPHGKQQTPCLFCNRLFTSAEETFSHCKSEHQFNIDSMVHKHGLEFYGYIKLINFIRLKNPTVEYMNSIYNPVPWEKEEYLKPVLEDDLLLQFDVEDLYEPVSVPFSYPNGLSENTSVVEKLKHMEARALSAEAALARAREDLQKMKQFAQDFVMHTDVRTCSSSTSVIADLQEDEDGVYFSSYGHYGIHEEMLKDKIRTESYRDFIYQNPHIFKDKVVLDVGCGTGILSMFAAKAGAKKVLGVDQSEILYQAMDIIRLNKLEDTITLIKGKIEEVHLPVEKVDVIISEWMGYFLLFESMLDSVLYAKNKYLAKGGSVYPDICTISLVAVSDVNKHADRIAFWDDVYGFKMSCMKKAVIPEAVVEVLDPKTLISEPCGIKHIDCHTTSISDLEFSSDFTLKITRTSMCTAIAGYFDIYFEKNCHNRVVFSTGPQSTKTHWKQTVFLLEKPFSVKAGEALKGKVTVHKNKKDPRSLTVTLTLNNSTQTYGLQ
Procedure, shortened: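 Enzyme-coupled fluorescence readout. Methyltransfer product SAH is converted to homocysteine by SAHH in the presence of adenosine deaminase, and homocysteine is detected with the thiol-sensitive dye ThioGlo. Buffer is 25 mM potassium phosphate pH 7.5 with 1 mM EDTA, 2 mM MgCl2 and 0.01% Triton X-100, plus 5 μM SAHH, 0.3 U/mL deaminase, 25 μM SAM and 15 μM ThioGlo. PRMT3 is at 500 nM. Inhibitor (4 nM–16 μM) is preincubated 2 min, then 10 μM H4(1–24) peptide starts the reaction. Fluorescence is followed for 20 min at ex 360/em 528 nm and background-corrected. IC50 is fitted from two independent experiments.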

[4] = molecular target: Histone-lysine N-methyltransferase SUV39H2 (Homo sapiens, UniProt Q9H5I1); assay: Inhibition of SUV39H2 assessed as hydrolysis of S-adenosyl-L-homocysteine after 2 mins by SAHH-coupled fluorescence assay; procedure, shortened: as §1
Histone-lysine N-methyltransferase SUV39H2, sequence (Q9H5I1 whole entry): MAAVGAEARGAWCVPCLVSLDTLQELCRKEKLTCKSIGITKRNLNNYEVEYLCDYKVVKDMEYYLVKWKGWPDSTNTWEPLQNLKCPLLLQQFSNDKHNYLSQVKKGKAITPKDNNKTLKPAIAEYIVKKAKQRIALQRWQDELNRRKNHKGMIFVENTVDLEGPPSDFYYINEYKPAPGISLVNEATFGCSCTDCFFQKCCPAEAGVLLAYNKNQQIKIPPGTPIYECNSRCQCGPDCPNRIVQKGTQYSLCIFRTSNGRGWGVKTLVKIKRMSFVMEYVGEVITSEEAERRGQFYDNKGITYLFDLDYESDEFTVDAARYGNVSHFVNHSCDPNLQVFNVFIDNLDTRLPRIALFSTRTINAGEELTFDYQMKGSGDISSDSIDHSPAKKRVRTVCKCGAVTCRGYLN

MDA-MB-231 = assay: Cytotoxicity against human MDA-MB-231 cells assessed as cell viability after 48 hrs by MTT assay; assay type: functional, cell-based; conditions: MDA-MB-231, 48 h
[5] = molecular target: T3, Histone-lysine N-methyltransferase EHMT1 (Homo sapiens, UniProt Q9H9B1); assay: Inhibition of GLP assessed as hydrolysis of S-adenosyl-L-homocysteine after 2 mins by SAHH-coupled fluorescence assay
T3 sequence (Q9H9B1 whole entry): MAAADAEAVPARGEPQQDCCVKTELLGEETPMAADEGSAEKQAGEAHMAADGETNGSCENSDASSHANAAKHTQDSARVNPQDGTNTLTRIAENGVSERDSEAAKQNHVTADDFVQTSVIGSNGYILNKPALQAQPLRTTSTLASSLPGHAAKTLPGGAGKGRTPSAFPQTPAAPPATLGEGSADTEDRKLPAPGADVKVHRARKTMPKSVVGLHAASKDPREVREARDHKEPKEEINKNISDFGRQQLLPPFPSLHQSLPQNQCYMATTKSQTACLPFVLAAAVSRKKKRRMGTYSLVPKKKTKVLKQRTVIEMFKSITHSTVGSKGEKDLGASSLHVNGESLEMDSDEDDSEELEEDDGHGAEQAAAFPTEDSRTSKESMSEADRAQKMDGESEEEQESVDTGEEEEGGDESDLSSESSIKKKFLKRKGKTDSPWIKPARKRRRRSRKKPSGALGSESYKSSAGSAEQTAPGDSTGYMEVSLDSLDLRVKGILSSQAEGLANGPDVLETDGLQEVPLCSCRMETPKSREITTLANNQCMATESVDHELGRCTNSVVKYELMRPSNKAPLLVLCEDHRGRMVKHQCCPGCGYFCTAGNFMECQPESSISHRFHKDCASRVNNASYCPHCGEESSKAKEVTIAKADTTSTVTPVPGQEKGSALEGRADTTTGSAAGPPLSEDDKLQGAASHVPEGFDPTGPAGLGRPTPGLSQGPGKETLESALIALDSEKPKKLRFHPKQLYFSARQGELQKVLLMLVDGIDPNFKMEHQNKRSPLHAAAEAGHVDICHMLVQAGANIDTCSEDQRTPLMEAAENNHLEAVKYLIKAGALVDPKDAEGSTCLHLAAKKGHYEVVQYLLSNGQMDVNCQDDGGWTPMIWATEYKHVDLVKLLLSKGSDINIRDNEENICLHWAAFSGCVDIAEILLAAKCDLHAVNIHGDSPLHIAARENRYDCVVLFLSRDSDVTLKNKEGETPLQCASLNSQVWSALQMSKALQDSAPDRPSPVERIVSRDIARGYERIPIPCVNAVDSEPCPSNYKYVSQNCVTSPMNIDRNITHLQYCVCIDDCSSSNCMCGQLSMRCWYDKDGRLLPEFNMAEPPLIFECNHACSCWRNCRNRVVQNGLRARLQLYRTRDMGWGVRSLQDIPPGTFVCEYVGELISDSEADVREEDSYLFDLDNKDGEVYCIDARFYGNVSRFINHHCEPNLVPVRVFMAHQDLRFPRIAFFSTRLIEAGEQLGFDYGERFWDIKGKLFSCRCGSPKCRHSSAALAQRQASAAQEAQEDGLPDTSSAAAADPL
Procedure, shortened: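 GLP at 100 nM was tested by SAHH/adenosine deaminase/ThioGlo coupling in pH 7.5 potassium phosphate buffer with EDTA, MgCl2, Triton X-100 and 25 μM SAM. Inhibitor (4 nM–16 μM) was preincubated 2 min before adding 20 μM H3(1–25). Fluorescence rise (360/528 nm) was tracked 20 min and background-subtracted. IC50 from two independent experiments.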

COc1cc2c(NC3CCN(C4CCCCC4)CC3)nc(N3CCCN(C(C)C)CC3)nc2cc1OCCCN1CCCCC1
IC50 [1]: > 10 µM
IC50 [2]: > 10 µM
IC50 [3]: > 10 µM
IC50 [4]: > 10 µM
EC50 (MDA-MB-231): 3.3 µM
IC50 [5]: < 0.015 µM
